We go through five compounds from ChEMBL document CHEMBL1144027, “Synthesis and antimycobacterial evaluation of newer 1-cyclopropyl-1,4-dihydro-6-fluoro-7-(substituted secondary amino)-8-methoxy-5-(sub)-4-oxoquinoline-3-carboxylic acids” (Bioorg Med Chem, 2008).

Values after ≈ are worked out from the molar mass of the structure shown.

Data set [1] relates to Mus musculus. The experiment in a line: Phototoxicity in Swiss albino mouse assessed as ear thickness at 140 mg/kg, po after 72 hrs of irradiation. The data set is classed as organism-based. On the set-up: dose 140 mg/kg, route oral. As to conditions: in vivo. The essentials:
(§1)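 Female Swiss albino mice (~2 months, 20-25 g), fasted ≥18 h, single 140 mg/kg oral gavage dose; groups of 6 (compound, lomefloxacin HCl 140 mg/kg, 0.5% carboxymethylcellulose vehicle 10 ml/kg); UV irradiation 4 h (~18 J/cm²) right after dosing; both ears scored for erythema, oedema, thickness pre-dose, at end of irradiation, and ~24-96 h; thickness given as mean of both ears ± SEM.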

In data set [2] the test system is Mus musculus. The experiment in a line: Phototoxicity in Swiss albino mouse assessed as erythema incidence at 140 mg/kg, po after 4 hrs of irradiation. The data set is classed as organism-based. Also on record: dose 140 mg/kg, route oral. Particulars: in vivo. The essentials:
as §1

The target of data set [3] is DNA gyrase subunit B (Mycobacterium smegmatis (strain ATCC 700084 / mc(2)155), UniProt A0QNE0). The experiment in a line: Inhibition of Mycobacterium smegmatis MC2 DNA gyrase GyrB ATPase supercoiling activity. On the set-up: species or system Mycolicibacterium smegmatis. The essentials:
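Gyrase purified from M. smegmatis MC2 cells; compounds in DMSO pre-incubated with enzyme, then 400 ng relaxed pUC18 added in 35 mM Tris-HCl pH 7.5, 5 mM MgCl2, 25 mM K glutamate, 2 mM spermidine, 2 mM ATP, BSA, tRNA, 5% glycerol; 30 min; heat-stopped 65 °C 15 min; agarose gel, ethidium bromide staining; ciprofloxacin 10 µg/ml and 5% DMSO controls.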

The test system of data set [4] is Mus musculus. The experiment in a line: Phototoxicity in Swiss albino mouse assessed as ear thickness at 140 mg/kg, po after 24 hrs of irradiation. It is filed as organism-based. Particulars: in vivo. Also on record: dose 140 mg/kg, route oral. The essentials:
as §1

Data set [5] concerns Mus musculus. The experiment in a line: Phototoxicity in Swiss albino mouse assessed as ear thickness at 140 mg/kg, po after 48 hrs of irradiation. It is filed as organism-based. Particulars: in vivo. On the set-up: dose 140 mg/kg, route oral. The essentials:
as §1

The test system of a further data set is Vero. The experiment in a line: Cytotoxicity against african green monkey Vero cells after 72 hrs by MTT assay. As to conditions: Chlorocebus sabaeus. The data set is classed as cell-based. The essentials:
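Mammalian Vero cells exposed to compounds at 62.5 µg/ml for 72 h; viability read by cellular conversion of MTT to formazan (Cell Titer 96 non-radioactive proliferation assay).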

The test system of data set [6] is Mus musculus. The experiment in a line: Phototoxicity in Swiss albino mouse assessed as ear thickness at 140 mg/kg, po after 4 hrs of irradiation. Also on record: dose 140 mg/kg, route oral. The data set is classed as organism-based. Particulars: in vivo. The essentials:
as §1

Data set [7] has as its system Mus musculus. The experiment in a line: Phototoxicity in Swiss albino mouse assessed as erythema incidence at 140 mg/kg, po after 24 hrs of irradiation. The data set is classed as organism-based. Also on record: dose 140 mg/kg, route oral. Particulars: in vivo. The essentials: as §1
Data set [8] concerns Mus musculus. The experiment in a line: (§2) Phototoxicity in Swiss albino mouse assessed as erythema incidence at 140 mg/kg, po after 48 hrs of irradiation. The data set is classed as organism-based. Also on record: dose 140 mg/kg, route oral. Particulars: in vivo. The essentials: as §1
The test system of data set [9] is Mus musculus. The experiment in a line: Phototoxicity in Swiss albino mouse assessed as ear thickness at 140 mg/kg, po after 96 hrs of irradiation. The data set is classed as organism-based. Also on record: dose 140 mg/kg, route oral. Particulars: in vivo. The essentials:
as §1

Data set [10] deals with Mus musculus. The experiment in a line: Phototoxicity in Swiss albino mouse assessed as erythema incidence at 140 mg/kg, po after 96 hrs of irradiation. It is filed as organism-based. On the set-up: dose 140 mg/kg, route oral. Particulars: in vivo. The essentials:
as §1

For data set [11], the system named is Mycobacterium tuberculosis. The experiment in a line: Antimycobacterial activity against Mycobacterium tuberculosis H37Rv by agar dilution method. The data set is classed as functional. The essentials:
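Agar dilution MIC on Middlebrook 7H11 agar with OADC, following the NCCLS-recommended approach, run in duplicate. The MDR clinical isolate was resistant to isoniazid, rifampicin, ethambutol and ofloxacin.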
For orientation: Agar dilution tests growth on a series of plates holding different concentrations.

Data set [12] deals with Mus musculus. The data set is described as §2. It is filed as organism-based. On the set-up: dose 140 mg/kg, route oral. Particulars: in vivo. The essentials:
as §1
This is another data set of the same source.

The subject of data set [13] is Mycolicibacterium smegmatis. The experiment in a line: Antimycobacterial activity against Mycobacterium smegmatis MC2 by agar dilution method. The data set is classed as functional. The essentials: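 Agar dilution in Middlebrook 7H11 agar with OADC, run along NCCLS-recommended lines; M. smegmatis ATCC 14468 (MC2); MIC determined in duplicate.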
For data set [14], the system named is Mycobacterium tuberculosis. The experiment in a line: Antimycobacterial activity against Mycobacterium tuberculosis ATCC 35801 infected in CD1 mouse assessed as bacterial load in lungs at 50 mg/kg, ip after 10 days. It is filed as functional. Particulars: route intraperitoneal. The essentials: (§3)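 Female CD-1 mice, 6 weeks old, six per group, infected IV via caudal vein with ~10⁷ viable organisms. Intraperitoneal treatment started 10 days after inoculation and ran 10 days. At 35 days post-infection, spleens and right lungs were homogenised and serially 10-fold diluted onto 7H10 agar, incubated 4 weeks at 37 °C in ambient air. CFU compared with vehicle-treated controls.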

Data set [15] has as its system Mycobacterium tuberculosis. The experiment in a line: Antimycobacterial activity against Mycobacterium tuberculosis ATCC 35801 infected in CD1 mouse assessed as bacterial load in spleen at 50 mg/kg, ip after 10 days. The data set is classed as functional. Particulars: route intraperitoneal. The essentials: as §3
The nature of data set [16]: Selectivity index, ratio of IC50 for monkey Vero cells to MIC for Mycobacterium tuberculosis H37Rv. The data set is classed as functional.
In data set [17] the test system is Mycobacterium tuberculosis. The experiment in a line: Antimycobacterial activity against Mycobacterium tuberculosis ATCC 35801 infected in CD1 mouse assessed as bacterial load in lungs at 25 mg/kg, ip after 10 days. The data set is classed as functional. Particulars: route intraperitoneal. The essentials:
as §3

The subject of data set [18] is Mycobacterium tuberculosis. The experiment in a line: Antimycobacterial activity against Mycobacterium tuberculosis ATCC 35801 infected in CD1 mouse assessed as bacterial load in spleen at 25 mg/kg, ip after 10 days. It is filed as functional. As to conditions: route intraperitoneal. The essentials:
as §3

Chain of DNA gyrase subunit B (Mycobacterium smegmatis (strain ATCC 700084 / mc(2)155), UniProt A0QNE0) (A0QNE0 whole entry): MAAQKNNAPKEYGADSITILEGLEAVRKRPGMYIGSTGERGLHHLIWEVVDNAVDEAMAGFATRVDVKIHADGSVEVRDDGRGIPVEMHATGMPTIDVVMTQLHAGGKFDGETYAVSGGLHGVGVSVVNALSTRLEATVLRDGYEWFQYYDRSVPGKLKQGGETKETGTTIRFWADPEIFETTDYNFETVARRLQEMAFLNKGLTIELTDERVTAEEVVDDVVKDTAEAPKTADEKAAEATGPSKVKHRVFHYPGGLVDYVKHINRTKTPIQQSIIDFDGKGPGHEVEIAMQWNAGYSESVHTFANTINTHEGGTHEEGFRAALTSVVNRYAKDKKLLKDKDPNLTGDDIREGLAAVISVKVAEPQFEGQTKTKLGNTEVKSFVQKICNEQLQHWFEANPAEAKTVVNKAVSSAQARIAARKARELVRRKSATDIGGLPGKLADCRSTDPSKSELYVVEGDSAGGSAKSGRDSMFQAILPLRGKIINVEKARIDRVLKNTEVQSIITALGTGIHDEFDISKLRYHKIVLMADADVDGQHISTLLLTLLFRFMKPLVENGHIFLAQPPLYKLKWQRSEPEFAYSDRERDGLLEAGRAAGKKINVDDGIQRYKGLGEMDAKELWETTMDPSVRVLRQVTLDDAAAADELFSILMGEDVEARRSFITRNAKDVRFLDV

In the case of `COc1c(N2CCN(C(=O)C3COc4ccccc4O3)CC2)c(F)cc2c(=O)c(C(=O)O)cn(C3CC3)c12` (configuration not stated), the Activity is 0.33 mm in the data set with Mus musculus [1]; “Non-toxic” in the data set with Mus musculus [2]; 0.32 mm in the data set on Mus musculus [4]; 0.33 mm in the data set with Mus musculus [5]; 0.31 mm with Mus musculus [6]; “Non-toxic” in the data set with Mus musculus [7]. The Activity entry is listed as “Non-toxic” with Mus musculus [8], 0.32 mm in the data set on Mus musculus [9], “Non-toxic” with Mus musculus [10] and “Non-toxic” in the data set with Mus musculus [12]. Also, the IC50 (in general, the concentration needed to halve the response being measured) in data set [3] was 57.3 µM; with Vero it was 119 µM. In addition, the minimum inhibitory concentration (MIC) in data set [11] and in data set [13] was 1.49 µM (≈ 0.78 µg/mL) each time.

Consider `COc1c(N2CCC3(CC2)OCCO3)c(F)cc2c(=O)c(C(=O)O)cn(C3CC3)c12`, for which the IC50 in [3] is over 119 µM; in the data set with Vero, 149 µM. In addition, the Activity in [14] is 6.12; in data set [15] it was 6.41. In addition, the figures for the MIC in [11] and in data set [13] were 0.93 µM (≈ 0.389 µg/mL) and 1.86 µM (≈ 0.778 µg/mL), respectively.

In the case of `COc1c(N2CCNC(C)C2)c(F)cc2c(=O)c(C(=O)O)cn(C3CC3)c12` (configuration not stated) [GATIFLOXACIN], the Activity is listed as 6.02 in data set [14] and 6.92 in data set [15]. Further, the IC50 in the data set on Vero was over 155 µM. The minimum inhibitory concentration (MIC) (commonly the lowest concentration that inhibits growth of the organism) was 1.04 µM (≈ 0.39 µg/mL) in data set [11] and 2.08 µM (≈ 0.781 µg/mL) in [13].

Regarding `COc1ccc(CC2C3=C(CCCC3)CCN2c2c(F)c([N+](=O)[O-])c3c(=O)c(C(=O)O)cn(C4CC4)c3c2OC)cc1` (configuration not stated), the Activity with Mus musculus [1] was 0.33 mm; in the data set on Mus musculus [2] it was “Non-toxic”; in the data set with Mus musculus [4] it was 0.32 mm; in the data set on Mus musculus [5], 0.33 mm; in data set [14], 5.41; in the data set on Mus musculus [6], 0.33 mm. Besides, the Activity result with Mus musculus [7] is on record as “Non-toxic”; in the data set on Mus musculus [8], “Non-toxic”; in the data set with Mus musculus [9], 0.32 mm; in the data set on Mus musculus [10] it was “Non-toxic”; in [15], 6.1; in the data set on Mus musculus [12], “Non-toxic”. The half-inhibitory concentration (IC50) is 51.9 µM in data set [3] and 108 µM in the data set on Vero. The Selectivity index in data set [16] is reported as 676.31. The MIC came out at 0.16 µM (≈ 0.0924 µg/mL) in data set [11] and 0.68 µM (≈ 0.393 µg/mL) in [13].

Consider `NNC(=O)c1ccncc1` [ISONIAZID], for which the Activity in data set [17] is recorded as 5.86; in data set [18], 4.71. Besides, the IC50 with Vero is over 456 µM. Besides, the values for the MIC in data set [11] and in [13] were 0.36 µM (≈ 0.0494 µg/mL) and 45.6 µM (≈ 6.25 µg/mL), respectively.
